Test results published in paper PMC3005847 (Biochemistry, 2010).
Changes are numbered by the printed parent chain.

How the values were obtained:
T. foetus IMPDH Q324A = molecular target: T1, T. foetus IMPDH Q324A (Tritrichomonas foetus, UniProt P50097, Q324A); assay: Steady-state kinetics, Q324A; type: biochemical
T1 sequence (P50097 1-503 Q324A): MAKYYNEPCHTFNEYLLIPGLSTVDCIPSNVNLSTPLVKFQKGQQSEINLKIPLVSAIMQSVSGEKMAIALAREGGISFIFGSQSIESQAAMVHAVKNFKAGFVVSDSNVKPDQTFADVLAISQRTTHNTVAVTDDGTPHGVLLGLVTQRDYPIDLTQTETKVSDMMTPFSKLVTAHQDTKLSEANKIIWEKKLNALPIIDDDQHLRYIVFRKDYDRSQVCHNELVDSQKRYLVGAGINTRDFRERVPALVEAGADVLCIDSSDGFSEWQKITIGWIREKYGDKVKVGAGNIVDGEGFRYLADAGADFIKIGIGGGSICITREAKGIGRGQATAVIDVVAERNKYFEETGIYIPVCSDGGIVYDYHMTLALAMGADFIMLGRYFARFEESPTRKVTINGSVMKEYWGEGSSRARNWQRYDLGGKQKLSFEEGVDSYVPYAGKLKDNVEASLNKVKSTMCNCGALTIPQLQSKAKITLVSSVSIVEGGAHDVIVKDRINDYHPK

T. foetus IMPDH R322E [1] = molecular target: T2, T. foetus IMPDH R322E (Tritrichomonas foetus, UniProt P50097, R322E); assay: Steady-state kinetics, R322E; type: biochemical; conditions: read-out: Km NAD^+, pH 8.0, 25 °C
T2 sequence (P50097 1-503 R322E): T1 sequence (P50097 1-503 Q324A) with R322E, A324Q
How it was run: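 Mutant enzyme was expressed in IMPDH-deficient E. coli H712 and IMP-affinity purified. Assay buffer was 50 mM Tris-Cl pH 8.0, 100 mM KCl, 1 mM DTT, at 25 °C. NADH production was monitored at 340 nm (ε = 6.22 mM−1cm−1). Initial velocities were fitted to Michaelis–Menten or to a form with uncompetitive substrate inhibition, giving Km.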

[2] = molecular target: T3, T. foetus IMPDH wild-type (Tritrichomonas foetus, UniProt P50097); assay: Equilibrium dissociation constant by intrinsic protein fluorescence, wild-type; type: binding; conditions: corrected for non-specific quenching, assay buffer, 25 °C
[3] = molecular target: T3, T. foetus IMPDH wild-type; conditions: cited from earlier work
T. foetus IMPDH R322A = molecular target: T4, T. foetus IMPDH R322A (Tritrichomonas foetus, UniProt P50097, R322A); assay: Steady-state kinetics, R322A; type: biochemical; conditions: read-out: Km NAD^+, pH 8.0, 25 °C
T4 sequence (P50097 1-503 R322A): T1 sequence (P50097 1-503 Q324A) with R322A, A324Q

T. foetus IMPDH E323A = molecular target: T5, T. foetus IMPDH E323A (Tritrichomonas foetus, UniProt P50097, E323A); assay: Steady-state kinetics, E323A; type: biochemical; conditions: read-out: Km NAD^+, pH 8.0, 25 °C
T5 sequence (P50097 1-503 E323A): T1 sequence (P50097 1-503 Q324A) with E323A, A324Q

T. foetus IMPDH R322E [4] = molecular target: T2, T. foetus IMPDH R322E; assay: Equilibrium dissociation constant by intrinsic protein fluorescence, R322E; type: binding; conditions: assay buffer, 25 °C
How it was run: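 NAD+ titrated into 0.2–0.3 µM R322E enzyme. The enzyme was expressed in IMPDH-deficient E. coli H712 and IMP-affinity purified. Assay buffer was 50 mM Tris-Cl pH 8.0, 100 mM KCl, 1 mM DTT, at 25 °C. Intrinsic protein fluorescence read at ex 295 / em 344 nm, corrected for inner-filter effect. Nonspecific quenching measured by titrating ligand into L-tryptophan. Kd taken from the corrected binding curve.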

T. foetus IMPDH R322E [5] = molecular target: T2, T. foetus IMPDH R322E; assay: Multiple-inhibitor kinetics with tiazofurin and ADP, R322E; type: biochemical; conditions: R322E relative to wild-type
How it was run: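 Mutant enzymes were expressed in IMPDH-lacking E. coli H712 and purified by IMP-affinity chromatography. Tiazofurin and ADP were varied together in assay buffer (50 mM Tris-Cl pH 8.0, 100 mM KCl, 1 mM DTT) at 25 °C. NADH formation was followed at 340 nm. Initial velocities were fitted to a two-inhibitor equation giving Ki, Kj and interaction constant α.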

Row | Compound | Km (T. foetus IMPDH Q324A; read-out: Km NAD^+, pH 8.0, 25 °C) [µM] | Kii NAD^+ (T. foetus IMPDH Q324A; uncompetitive substrate inhibition, pH 8.0, 25 °C) [mM] | Km (T. foetus IMPDH R322E [1]) [µM] | Kd [2] [µM] | Km ([3]; read-out: Km NAD^+) [µM] | Kii NAD^+ ([3]; uncompetitive substrate inhibition) [mM] | Km (T. foetus IMPDH R322A) [µM] | Km (T. foetus IMPDH E323A) [µM] | Kd (T. foetus IMPDH R322E [4]) [µM] | Decrease in affinity of tiazofurin caused by the mutation (factor) (T. foetus IMPDH R322E [5])
1 | NC(=O)c1ccc[n+]([C@@H]2O[C@H](COP(=O)([O-])OP(=O)(O)OC[C@H]3O[C@@H](n4cnc5c(N)ncnc54)[C@H](O)[C@@H]3O)[C@@H](O)[C@H]2O)c1 [NAD^+] | 120 ± 20 | 2.4 ± 0.3 | 2600 ± 700 | 27 ± 6 | 150 ± 30 | 7 ± 2 | 910 ± 90 | 300 ± 20 | 37 ± 10 | –
2 | NC(=O)c1csc([C@@H]2O[C@H](CO)[C@@H](O)[C@H]2O)n1 [TAZ, tiazofurin] | – | – | – | – | – | – | – | – | – | > 3
